Test results from ChEMBL document CHEMBL1151702, “Using an aryl phenanthroimidazole moiety as a conjugated flexible intercalator to improve the hybridization efficiency of a triplex-forming oligonucleotide” (Bioorg Med Chem, 2008).

How the values were obtained:
Type in all cases: nucleic-acid assay
[1] = system: Nucleic Acid; test: Binding affinity to synthetic oligonucleotide ON19 at 1.0 uM at pH 6.0 by thermal denaturation study
Procedure, shortened: (§1)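 Duplex melting: complementary strands at 1.0 µM each in 20 mM sodium cacodylate, 100 mM NaCl, 10 mM MgCl₂, at the pH of the line. Annealed at 80 °C for 5 min, then cooled to 5 °C and held 30 min. UV absorbance read at 260 nm with heating at 1.0 °C/min; Tm is the maximum of the first-derivative curve.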

[2] = system: Nucleic Acid; test: Binding affinity to synthetic oligonucleotide ON20 at 1.0 uM at pH 7.0 by thermal denaturation study
Procedure, shortened: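 DNA/RNA antiparallel duplex: each strand at 1.0 µM in 10 mM sodium phosphate, 140 mM NaCl, 1 mM EDTA, pH 7.0. Heated to 80 °C for 5 min, cooled to 5 °C and held 30 min. Absorbance followed at 260 nm during a 1.0 °C/min temperature ramp; Tm is the first-derivative maximum.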

[3] = system: Nucleic Acid; test: Binding affinity to synthetic double stranded DNA D1 at 1.5 uM at pH 7.2 by thermal denaturation study
Procedure, shortened: (§2)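 Parallel triplex melting: target duplex assembled from strands at 1.0 µM each, TFO third strand added at 1.5 µM. Buffer 20 mM sodium cacodylate, 100 mM NaCl, 10 mM MgCl₂, at the pH of the line. Samples heated to 80 °C for 5 min, cooled to 5 °C and held 30 min. Absorbance read at 260 nm while heating at 1.0 °C/min; Tm taken as the first-derivative maximum.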

[4] = system: Nucleic Acid; test: Binding affinity to synthetic oligonucleotide ON18 at 1.0 uM at pH 6.0 by thermal denaturation study; procedure, shortened: as §1
[5] = system: Nucleic Acid; test: Binding affinity to synthetic oligonucleotide ON19 at 1.0 uM at pH 7.2 by thermal denaturation study; procedure, shortened: as §1
[6] = system: Nucleic Acid; test: Binding affinity to synthetic double stranded DNA D1 at 1.5 uM at pH 6.0 by thermal denaturation study; procedure, shortened: as §2
[7] = system: Nucleic Acid; test: Binding affinity to synthetic double stranded DNA D3 at 1.5 uM at pH 6.0 by thermal denaturation study; procedure, shortened: as §2
[8] = system: Nucleic Acid; test: Binding affinity to synthetic double stranded DNA D1 at 1.5 uM at pH 5.0 by thermal denaturation study; procedure, shortened: as §2
[9] = system: Nucleic Acid; test: Binding affinity to synthetic double stranded DNA D4 at 1.5 uM at pH 6.0 by thermal denaturation study; procedure, shortened: as §2
[10] = system: Nucleic Acid; test: Binding affinity to synthetic double stranded DNA D2 at 1.5 uM at pH 6.0 by thermal denaturation study; procedure, shortened: as §2

Row | SMILES | Tm [1] | Tm [2] | Tm [3] | Tm [4] | Tm [5] | Tm [6] | Tm [7] | Tm [8] | Tm [9] | Tm [10]
1 | Cc1cn([C@H]2C[C@H](OP(=O)(O)OC[C@H]3O[C@@H](n4cc(C)c(=O)[nH]c4=O)C[C@@H]3OP(=O)(O)OC[C@H]3O[C@@H](n4cc(C)c(=O)[nH]c4=O)C[C@@H]3OP(=O)(O)OC[C@H]3O[C@@H](n4ccc(N)nc4=O)C[C@@H]3OP(=O)(O)OC[C@H]3O[C@@H](n4cc(C)c(=O)[nH]c4=O)C[C@@H]3OP(=O)(O)OC[C@H]3O[C@@H](n4cc(C)c(=O)[nH]c4=O)C[C@@H]3OP(=O)(O)OC[C@H]3O[C@@H](n4cc(C)c(=O)[nH]c4=O)C[C@@H]3O[PH](O)(O)OC[C@H]3O[C@@H](n4cc(C)c(=O)[nH]c4=O)C[C@@H]3OP(=O)(O)OC[C@H]3O[C@@H](n4cc(C)c(=O)[nH]c4=O)C[C@@H]3OP(=O)(O)OC[C@H]3O[C@@H](n4cc(C)c(=O)[nH]c4=O)C[C@@H]3O)[C@@H](COP(=O)(O)O[C@H]3C[C@H](n4ccc(N)nc4=O)O[C@@H]3COP(=O)(O)O[C@H]3C[C@H](n4ccc(N)nc4=O)O[C@@H]3COP(=O)(O)O[C@H]3C[C@H](n4ccc(N)nc4=O)O[C@@H]3COP(=O)(O)O[C@H]3C[C@H](n4ccc(N)nc4=O)O[C@@H]3CO)O2)c(=O)[nH]c1=O | 49.5 °C | 52 °C | < 5 °C | 19 °C | 49.5 °C | 28 °C | < 5 °C | 55 °C | < 5 °C | < 5 °C
2 | Cc1cn([C@H]2C[C@H](OP(=O)(O)OC[C@H]3O[C@@H](n4ccc(N)nc4=O)C[C@@H]3OP(=O)(O)OC[C@H]3O[C@@H](n4cc(C)c(=O)[nH]c4=O)C[C@@H]3OP(=O)(O)OC[C@H]3O[C@@H](n4cc(C)c(=O)[nH]c4=O)C[C@@H]3OP(=O)(O)OC[C@H]3O[C@@H](n4cc(C)c(=O)[nH]c4=O)C[C@@H]3O[PH](O)(O)OC[C@H]3O[C@@H](n4cc(C)c(=O)[nH]c4=O)C[C@@H]3OP(=O)(O)OC[C@H]3O[C@@H](n4cc(C)c(=O)[nH]c4=O)C[C@@H]3OP(=O)(O)OC[C@H]3O[C@@H](n4cc(C)c(=O)[nH]c4=O)C[C@@H]3O)[C@@H](COC[C@H](CCOc3ccc(-c4nc5c6ccccc6c6ccccc6c5[nH]4)c4ccccc34)OP(=O)(O)O[C@H]3C[C@H](n4cc(C)c(=O)[nH]c4=O)O[C@@H]3COP(=O)(O)O[C@H]3C[C@H](n4cc(C)c(=O)[nH]c4=O)O[C@@H]3COP(=O)(O)O[C@H]3C[C@H](n4ccc(N)nc4=O)O[C@@H]3COP(=O)(O)O[C@H]3C[C@H](n4ccc(N)nc4=O)O[C@@H]3COP(=O)(O)O[C@H]3C[C@H](n4ccc(N)nc4=O)O[C@@H]3COP(=O)(O)O[C@H]3C[C@H](n4ccc(N)nc4=O)O[C@@H]3CO)O2)c(=O)[nH]c1=O | 46.5 °C | 49.5 °C | 18.5 °C | 21.5 °C | 46 °C | 40.5 °C | 21 °C | 55 °C | 25.5 °C | 16.5 °C
3 | Cc1cn([C@H]2C[C@H](OP(=O)(O)OC[C@H]3O[C@@H](n4ccc(N)nc4=O)C[C@@H]3OP(=O)(O)OC[C@H]3O[C@@H](n4cc(C)c(=O)[nH]c4=O)C[C@@H]3OP(=O)(O)OC[C@H]3O[C@@H](n4cc(C)c(=O)[nH]c4=O)C[C@@H]3OP(=O)(O)OC[C@H]3O[C@@H](n4cc(C)c(=O)[nH]c4=O)C[C@@H]3O[PH](O)(O)OC[C@H]3O[C@@H](n4cc(C)c(=O)[nH]c4=O)C[C@@H]3OP(=O)(O)OC[C@H]3O[C@@H](n4cc(C)c(=O)[nH]c4=O)C[C@@H]3OP(=O)(O)OC[C@H]3O[C@@H](n4cc(C)c(=O)[nH]c4=O)C[C@@H]3O)[C@@H](COC[C@H](CCOc3ccc(-c4ncc[nH]4)c4ccccc34)OP(=O)(O)O[C@H]3C[C@H](n4cc(C)c(=O)[nH]c4=O)O[C@@H]3COP(=O)(O)O[C@H]3C[C@H](n4cc(C)c(=O)[nH]c4=O)O[C@@H]3COP(=O)(O)O[C@H]3C[C@H](n4ccc(N)nc4=O)O[C@@H]3COP(=O)(O)O[C@H]3C[C@H](n4ccc(N)nc4=O)O[C@@H]3COP(=O)(O)O[C@H]3C[C@H](n4ccc(N)nc4=O)O[C@@H]3COP(=O)(O)O[C@H]3C[C@H](n4ccc(N)nc4=O)O[C@@H]3CO)O2)c(=O)[nH]c1=O |  |  |  |  |  | 10.5 °C |  | 33 °C |  | 
4 | Cc1cn([C@H]2C[C@H](OP(=O)(O)OC[C@H]3O[C@@H](n4ccc(N)nc4=O)C[C@@H]3OP(=O)(O)OC[C@H]3O[C@@H](n4cc(C)c(=O)[nH]c4=O)C[C@@H]3OP(=O)(O)OC[C@H]3O[C@@H](n4cc(C)c(=O)[nH]c4=O)C[C@@H]3OP(=O)(O)OC[C@H]3O[C@@H](n4cc(C)c(=O)[nH]c4=O)C[C@@H]3O[PH](O)(O)OC[C@H]3O[C@@H](n4cc(C)c(=O)[nH]c4=O)C[C@@H]3OP(=O)(O)OC[C@H]3O[C@@H](n4cc(C)c(=O)[nH]c4=O)C[C@@H]3OP(=O)(O)OC[C@H]3O[C@@H](n4cc(C)c(=O)[nH]c4=O)C[C@@H]3O)[C@@H](COC[C@H](COCc3ccc(C#Cc4ccc5ccc6cccc7ccc4c5c67)cc3)OP(=O)(O)O[C@H]3C[C@H](n4cc(C)c(=O)[nH]c4=O)O[C@@H]3COP(=O)(O)O[C@H]3C[C@H](n4cc(C)c(=O)[nH]c4=O)O[C@@H]3COP(=O)(O)O[C@H]3C[C@H](n4ccc(N)nc4=O)O[C@@H]3COP(=O)(O)O[C@H]3C[C@H](n4ccc(N)nc4=O)O[C@@H]3COP(=O)(O)O[C@H]3C[C@H](n4ccc(N)nc4=O)O[C@@H]3COP(=O)(O)O[C@H]3C[C@H](n4ccc(N)nc4=O)O[C@@H]3CO)O2)c(=O)[nH]c1=O | 46.5 °C |  | 28 °C | 33.5 °C | 45.5 °C | 45.5 °C | 34.5 °C | 59 °C | 28.5 °C | 27 °C
5 | Cc1cn([C@H]2C[C@H](OP(=O)(O)OC[C@H]3O[C@@H](n4cc(C)c(=O)[nH]c4=O)C[C@@H]3O[PH](O)(O)OC[C@H]3O[C@@H](n4cc(C)c(=O)[nH]c4=O)C[C@@H]3OP(=O)(O)OC[C@H]3O[C@@H](n4cc(C)c(=O)[nH]c4=O)C[C@@H]3OP(=O)(O)OC[C@H]3O[C@@H](n4cc(C)c(=O)[nH]c4=O)C[C@@H]3O)[C@@H](COC[C@H](CCOc3ccc(-c4nc5c6ccccc6c6ccccc6c5[nH]4)cc3)OP(=O)(O)O[C@H]3C[C@H](n4cc(C)c(=O)[nH]c4=O)O[C@@H]3COP(=O)(O)O[C@H]3C[C@H](n4ccc(N)nc4=O)O[C@@H]3COP(=O)(O)O[C@H]3C[C@H](n4cc(C)c(=O)[nH]c4=O)O[C@@H]3COP(=O)(O)O[C@H]3C[C@H](n4cc(C)c(=O)[nH]c4=O)O[C@@H]3COP(=O)(O)O[C@H]3C[C@H](n4cc(C)c(=O)[nH]c4=O)O[C@@H]3COP(=O)(O)O[C@H]3C[C@H](n4ccc(N)nc4=O)O[C@@H]3COP(=O)(O)O[C@H]3C[C@H](n4ccc(N)nc4=O)O[C@@H]3COP(=O)(O)O[C@H]3C[C@H](n4ccc(N)nc4=O)O[C@@H]3COP(=O)(O)O[C@H]3C[C@H](n4ccc(N)nc4=O)O[C@@H]3CO)O2)c(=O)[nH]c1=O | 51 °C | 53 °C | 33.5 °C | 31.5 °C | 51 °C | 48.5 °C | 33 °C |  | 35.5 °C | 30.5 °C
